A short description of data set [1]: melting temperature; fluorescence melt of hairpins on a sequencing array, two-state fit, raised by 9.35 °C to match UV melts. As to conditions: sodium 0.088 M. Put shortly:
(§1)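 Cy3 signals were normalised both to pre-quench Cy3 and to control constructs. They came from library hairpins carrying annealed Cy3 and quencher oligos on a sequenced MiSeq flow cell, imaged in 50 mM Na-HEPES pH 8.0, 25 mM NaCl, in 2.5 °C steps up to 60 °C. Bootstrapped two-state fits gave melting temperature and folding enthalpy, and four replicates were combined by inverse variance. Fitted temperatures were then raised by 9.35 °C to match UV melts.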

Data set [2] is described as follows: folding enthalpy; higher = less favourable; fluorescence melt of hairpins on a sequencing array, two-state fit. As to conditions: sodium 0.088 M. The essentials:
as §1

The source of these data is the array DNA melting data of Ke et al. (doi:10.1101/2024.01.08.574731).

For the sequence GGCCATCGAAAGATTGCC (((.(((....))).))), in data set [1], the Tm was 49.3 °C. The folding enthalpy in data set [2] is -110 kJ/mol.
For GGCCATGGAAACACAGCC (((..((....))..))), in that order: 27.6 °C and -56.5 kJ/mol.
For the sequence GGCCATGGAAACATGACC ((.((((....)))).)), the Tm in data set [1] is 47.6 °C. Besides, in data set [2], the folding enthalpy was -122 kJ/mol.
For GGCCATGGAAACGTGGTC (.(((.(....).))).), in that order: 45.2 °C and -139 kJ/mol.
For GGCCCACCGAAAGGTGCC (((..(((....)))))), in that order: 34.2 °C and -41.7 kJ/mol.
For GGCCCACGAAAGTGAGCC (((.(((....))).))), in that order: 60.8 °C and -170 kJ/mol.
Consider GGCCCACGAAAGTGCGCC (((.(((....))).))), for which the Tm in data set [1] amounted to 55.8 °C. In addition, in data set [2], the folding enthalpy was -178 kJ/mol.
For GGCCCCGAAAGGGAGCC ((((((....))).))), in that order: 68.4 °C and -132 kJ/mol.
For GGCCCCGAAAGGGGAGCC ((((((....)))..))), in that order: 59.1 °C and -53.4 kJ/mol.
For GGCCCCGAAAGGGTAGCC ((((((....)))..))), in that order: 60.1 °C and -99.2 kJ/mol.
As to GGCCCCGAAAGGGTTGCC ((((((....)))..))), the Tm in data set [1] came out at 55.3 °C. The folding enthalpy in data set [2] was -68.2 kJ/mol.
For GGCCCCTCGAAAGAGGCC (((..(((....)))))), in that order: 43.8 °C and -65.4 kJ/mol.
For GGCCCGACGAAAGTCGCC (((..(((....)))))), in that order: 35.2 °C and -34.5 kJ/mol.
For the sequence GGCCCGGGAAACCGGGTC (.(((((....))))).), in data set [1], the Tm is 67.3 °C. Moreover, the folding enthalpy in data set [2] is -121 kJ/mol.
The corresponding values for GGCCCTCCGAAAGGAGCC (((..(((....)))))) are 38.4 °C and -44.4 kJ/mol.
Take GGCCCTGGAAACAGAGCC (((.(((....))).))): the Tm in data set [1] was found to be 48.7 °C. Moreover, the folding enthalpy in data set [2] is -172 kJ/mol.
Take GGCCCTGGAAACAGGGTC (.(((((....))))).): in data set [1], the Tm was found to be 58.9 °C. Moreover, in data set [2], the folding enthalpy was -151 kJ/mol.
The corresponding values for GGCCCTGGAAACGGGGCC (((((.(....).))))) are 67.5 °C and -131 kJ/mol.
GGCCGACGAAAGTCTGCC (((.(((....))).))): the Tm in data set [1] came to 56.2 °C. Further, in data set [2], the folding enthalpy is -214 kJ/mol.
With GGCCGAGGAAACCCGACC ((.((.(....).)).)), the Tm in data set [1] is 34 °C. Also, the folding enthalpy in data set [2] is -104 kJ/mol.
For GGCCGATCGAAAGATGCC (((..(((....)))))), in that order: 38.9 °C and -105 kJ/mol.
For the sequence GGCCGCGAAAGCGCTGCC ((((((....)))..))), in data set [1], the Tm is 56.5 °C. For the same sequence, in data set [2], the folding enthalpy was -77.7 kJ/mol.
Turning to GGCCGCGAAAGCGGAGCC ((((((....)))..))), the Tm in data set [1] was 53.9 °C. In addition, the folding enthalpy in data set [2] is -56 kJ/mol.
For GGCCGCGAAAGCGTTGCC ((((((....)))..))), in that order: 56 °C and -70.3 kJ/mol.
On to GGCCGCGGAAACGCGACC ((.((((....)))).)), for which the Tm in data set [1] was determined as 63.3 °C. Besides, the folding enthalpy in data set [2] was -82.5 kJ/mol.
Consider GGCCGGACGAAAGTCGCC (((..(((....)))))), for which the Tm in data set [1] came out at 50 °C. Also, the folding enthalpy in data set [2] is -89.8 kJ/mol.
For GGCCGGGGAAACCCGGTC (.(((((....))))).), in that order: 67.9 °C and -103 kJ/mol.
On to GGCCGTCGAAAGACGCC (((.(((....)))))), for which, in data set [1], the Tm was 62.8 °C. For the same sequence, the folding enthalpy in data set [2] was -72.2 kJ/mol.
For GGCCGTGGAAACATGGCC ((((.((....)).)))), in that order: 61.8 °C and -187 kJ/mol.
For GGCCGTGGAAACGCGGTC (.(((.(....).))).), in that order: 52.5 °C and -127 kJ/mol.
For GGCCGTGGAAACGTGGCC ((((..(....)..)))), in that order: 55.5 °C and -167 kJ/mol.
Consider GGCCGTTCGAAAGAAGCC (((..(((....)))))), for which the Tm in data set [1] worked out at 27.6 °C. For the same sequence, the folding enthalpy in data set [2] was -57.5 kJ/mol.
As to GGCCTAGCGAAAGCTGCC (((..(((....)))))), the Tm in data set [1] is 47.1 °C. Further, the folding enthalpy in data set [2] is -85.4 kJ/mol.
For GGCCTCCGAAAGGACGCC (((.(((....))).))), in that order: 53.6 °C and -156 kJ/mol.
The corresponding values for GGCCTCGAAAGAGAAGCC ((((((....)))..))) are 47.9 °C and -109 kJ/mol.
For GGCCTCGAAAGAGCGCC ((((((....))).))), the Tm in data set [1] came out at 56.7 °C. The folding enthalpy in data set [2] is -91.3 kJ/mol.
The corresponding values for GGCCTCGAAAGAGCGGCC ((((((....)))..))) are 51.8 °C and -122 kJ/mol.
For GGCCTCGAAAGAGCTGCC ((((((....)))..))), in that order: 45 °C and -100 kJ/mol.
As for GGCCTCGAAAGAGGTGCC ((((((....)))..))), in data set [1], the Tm is 47.6 °C. For the same sequence, the folding enthalpy in data set [2] was -55.4 kJ/mol.
For GGCCTCGAAAGAGTGCC ((((((....))).))), in that order: 58.2 °C and -158 kJ/mol.
For GGCCTCGGAAACGAGACC ((.((((....)))).)), in that order: 52.2 °C and -131 kJ/mol.
As to GGCCTGCGAAAGCAAGCC (((.(((....))).))), the Tm in data set [1] is 58.5 °C. In addition, the folding enthalpy in data set [2] was -126 kJ/mol.
For GGCCTGGGAAACCAAGCC (((.(((....))).))), in that order: 45.4 °C and -126 kJ/mol.
The corresponding values for GGCCTGTCGAAAGACGCC (((..(((....)))))) are 45.2 °C and -78.8 kJ/mol.
Take GGCCTTCGAAAGAAAGCC (((.(((....))).))): in data set [1], the Tm is 45.7 °C. Also, the folding enthalpy in data set [2] is -130 kJ/mol.
For GGCCTTCGAAAGAATGCC (((.(((....))).))), in that order: 48.3 °C and -138 kJ/mol.
For GGCCTTGAAAAAGGCC ((((((....)))))), in that order: 68.4 °C and -167 kJ/mol.
For GGCCTTGGAAACAGGGCC ((((.((....)).)))), in that order: 57.1 °C and -193 kJ/mol.
For the sequence GGCCTTGGAAACGAGGCC (((((.(....).))))), in data set [1], the Tm stood at 59.4 °C. In addition, the folding enthalpy in data set [2] was -212 kJ/mol.
Take GGCGAAACGAAAGTTGCC (((..(((....)))))): the Tm in data set [1] came out at 49.5 °C. The folding enthalpy in data set [2] is -107 kJ/mol.
For GGCGACGAAAGTCCCGCC ((((((....)))..))), in data set [1], the Tm came out at 54.8 °C. In addition, the folding enthalpy in data set [2] is -81.5 kJ/mol.
The corresponding values for GGCGACGAAAGTCTGGCC ((((((....)))..))) are 53.7 °C and -97.5 kJ/mol.
The corresponding values for GGCGACGAAAGTCTTGCC ((((((....)))..))) are 48.9 °C and -80.8 kJ/mol.
The corresponding values for GGCGACGGAAACGTCGTC (.(((((....))))).) are 67.9 °C and -111 kJ/mol.
